Screening data: PubChem BioAssay, Johns Hopkins Ion Channel Center
RGS4 act: RGS4 potentiators or activators, primary screen, cell-based, HEK293 M3R inducible RGS4, calcium flux; carbachol calcium flux Fluo4; active compounds read low; B-score at 10 µM; actives 0.92% (n = 310,000); AID 463111, 2010;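 active = B-score of the integrated calcium signal more than 4 SD below the library mean, with starting fluorescence not abnormally high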;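 also: negative B-score means reduced calcium response which marks RGS4 activation or potentiation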
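Assay system: Inducible-RGS4 HEK293 cells carrying M3 receptor | Schedule: Compound preincubation 20 min at room temperature before agonist | Signal: Kinetic calcium fluorescence imaging with Fluo4-AM dye, 2 µM | Read-out basis: B score from integrated fluorescence ratio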
MrgX1 antagonist: antagonists of human MrgX1 receptor, primary screen, HEK293 cells, Fluo-4 calcium flux | Mas-related G-protein coupled receptor member X1 (Homo sapiens), Q96LB2 | BAM8-22 antagonism; active compounds read low | B-score at 10 µM | actives 1.3% (n = 310,000) | AID 588676, 2011;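 active = calcium-response B-score plate-corrected more than 3 library SD below zero, starting fluorescence within 5 deviations, no agonist response on first addition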;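 also: peak minus trough fluorescence over baseline after final BAM8-22 challenge near maximal dose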
Target sequence (Q96LB2 whole entry, looked up): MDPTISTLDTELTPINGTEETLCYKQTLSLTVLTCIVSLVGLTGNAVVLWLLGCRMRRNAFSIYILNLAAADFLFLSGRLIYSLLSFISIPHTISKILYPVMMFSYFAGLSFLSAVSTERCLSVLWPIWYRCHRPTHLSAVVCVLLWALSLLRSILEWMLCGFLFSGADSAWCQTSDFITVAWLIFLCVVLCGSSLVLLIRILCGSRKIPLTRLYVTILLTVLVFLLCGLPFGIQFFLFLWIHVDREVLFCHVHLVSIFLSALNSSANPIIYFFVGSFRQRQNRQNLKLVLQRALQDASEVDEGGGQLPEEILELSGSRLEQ
MrgX1 ag: agonists of human MrgX1 receptor, primary screen, HEK293 cells, Fluo-4 calcium flux; Mas-related G-protein coupled receptor member X1 (Homo sapiens), Q96LB2; Fluo-4 calcium fluorescence, agonist mode; active compounds read high; B-score at 10 µM; actives 0.44% (n = 310,000); AID 588627, 2011;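 active = calcium response B-score plate-corrected fluorescence ratio at least 3 library SD, with starting fluorescence B-score inside 5 SD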
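Assay system: stable human MrgX1 HEK293 cell line. Quantity: 15,000 cells per well. Schedule: cells plated overnight, dye loaded 0.5 h 37 °C, 0.5 h room temperature. Detection: Fluo-4 NW calcium-flux fluorescence, kinetic read. Read-out basis: peak-minus-minimum fluorescence over baseline, converted to B scores. Control set: positive and negative control wells on each plate.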
RGS4 block: RGS4 inhibitors, primary screen, cell-based, HEK293 M3R inducible RGS4, calcium flux; Fluo-4 calcium flux; active compounds read high; triggered by carbachol at its EC20; B-score at 10 µM; actives 0.45% (n = 310,000); AID 463165, 2010;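 active = B-score, a plate-corrected calcium signal, over three deviations above library mean, with baseline fluorescence within five deviations of library mean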;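 also: RGS4 expression induced by doxycycline in cells with stable M3 receptor; B-score is computed from the integrated fluorescence ratio over baseline after carbachol; higher B-score means a larger calcium signal and so more RGS4 inhibition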
Target sequence (P49798 whole entry, looked up): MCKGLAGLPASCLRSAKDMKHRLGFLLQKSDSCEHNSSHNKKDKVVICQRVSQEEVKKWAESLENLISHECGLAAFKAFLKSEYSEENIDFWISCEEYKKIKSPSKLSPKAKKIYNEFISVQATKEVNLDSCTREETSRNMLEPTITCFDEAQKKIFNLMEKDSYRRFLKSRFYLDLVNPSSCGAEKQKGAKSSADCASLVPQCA
MrgX1 PAM: positive allosteric modulators of MrgX1, primary screen, HEK293 cells, Fluo-4 calcium flux. actives 0.63% (n = 310,000). Mas-related G-protein coupled receptor member X1 (Homo sapiens), Q96LB2. B-score at 10 µM. FDSS; active compounds read high;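 active = plate-corrected calcium response at least 3 library SD above typical, normal starting fluorescence, not activating the receptor alone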;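 also: compound read alongside a low EC10 to EC30 dose of BAM8-22 agonist; peak minus trough fluorescence over baseline measured at the second addition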
RGS4 act valid: reduced carbachol calcium response, RGS4-induced M3R cells, confirmation, RGS4 activator project, cell-based, HEK293 M3R/RGS4 inducible, calcium flux, duplicate; carbachol calcium flux Fluo4; actives 89% (n = 1,100); AID 602282, 2012; shares compounds with RGS4 act; inhibition, % at 10 µM;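 active = inhibition above 3 SD of the buffer control wells, cut at about 41% in these data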;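 also: signal is the integrated peak-minus-minimum Fluo4 fluorescence over baseline ratio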
M3R Ca counter: activity in cells without induced RGS4 expression. shares compounds with RGS4 act. HEK293 M3R non-induced RGS4, Fluo4 calcium flux; after carbachol challenge at its EC90. inhibition, % at 10 µM. actives 82% (n = 1,100);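 active = inhibition exceeding 3 SD of buffer-only control wells, cut at about 26% in these data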;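 also: percent drop in integrated peak-minus-baseline over baseline Fluo4 ratio after carbachol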
Active calls of the source: *; i = inactive; · = no result given. Sampled rows, rich in hits. Any-hit rate of the full collection: about 3.5%.

SMILES | RGS4 act | MrgX1 antagonist | MrgX1 ag | RGS4 block | MrgX1 PAM | RGS4 act valid | M3R Ca counter
CCCn1c(SCC(=O)Nc2cccc(NC(C)=O)c2)nnc1C(C)C | i | i | i | i | i | · | ·
CC(=O)NN1C(=O)/C(=C\c2ccc(Cl)cc2)SC1=S | -12* | i | i | i | i | 0 | 0
OC(CN1CCOCC1)Cn1c2ccccc2c2ccccc21 (configuration not stated) | i | i | i | i | i | · | ·
CCN(CC)CCC(O)(c1ccccc1)C1CCCCC1 (configuration not stated) | -9.3* | i | i | i | i | 92* | 92*
Cc1ccc(NC(=S)NC(NC(=O)c2ccccc2C)C(Cl)(Cl)Cl)c(C)c1 (configuration not stated) | -8.5* | i | i | i | i | 0 | 0
Cc1nn(-c2ccccc2)c(Cl)c1C(=O)OCC(=O)NCCc1ccccc1 | -8* | i | i | i | i | 44* | 0
Cc1sc2cc3c(c(C(=O)c4ccccc4)[n+]2c1C)-c1cccc2cccc-3c12 | -14* | i | i | i | i | 92* | 91*
Cc1cccc(OCc2nc(C#N)c(N3CCCC3)o2)c1 | i | i | i | i | i | · | ·
Cc1ccsc1C(C(=O)NCc1ccccc1)N(C(=O)c1csnn1)c1ccccc1 (configuration not stated) | i | i | i | i | i | · | ·
CN(C)CCNC(=O)c1cc2c(s1)-c1ccc(Cl)cc1SC2 | -13* | i | i | i | i | 94* | 93*
Cc1ccc(C(=O)N(CCc2ccccc2)Cc2ccccc2)cc1S(=O)(=O)N1CCCCC1 | -8.5* | i | i | i | i | 91* | 50*
CC(CN1CCCCC1)OC(=O)c1ccc2c(c1)OCCO2 (configuration not stated) | -11* | i | i | i | i | 68* | 33*
CC(=O)OC1CC(C)N(C(=O)c2ccccc2)c2ccc(C)cc21 (configuration not stated) | i | i | i | i | i | · | ·
O=S(=O)(c1cccc2cccnc12)N1CCN(Cc2ccccc2)CC1 | i | i | i | i | i | · | ·
CCCCNC(=O)NNC(=O)COc1cccc(C)c1C | i | i | i | i | i | · | ·
Cc1nnc(SCC2=C(C(=O)O)N3C(=O)C(NC(=O)C(C)n4nc(C(F)(F)F)cc4C)C3SC2)s1 (configuration not stated) | i | i | i | i | i | · | ·
O=[N+]([O-])c1cccc(-c2ccc(/C=N/Nc3nc(N4CCCCC4)nc(N4CCCCC4)n3)o2)c1 | -13* | i | i | i | i | 81* | 84*
Cc1ccc(-c2onc(C)c2C)cc1S(=O)(=O)N1CCOc2ccccc21 | -8.1* | i | i | i | i | 73* | 84*
Cc1csc(SCC(=O)Nc2ccccc2[N+](=O)[O-])n1 | i | i | i | i | i | · | ·
CC(C)CC(NC(N)=O)C(=O)NCCc1ccc(Cl)cc1 (configuration not stated) | i | i | i | i | i | · | ·
COc1ccc2c(C)cc3nncn3c2c1 | i | i | i | i | i | · | ·
COc1cccc(CNC(=O)CCC2CCCN(c3cc(C)nc(N4CCCC4)n3)C2)c1 (configuration not stated) | -12* | i | i | i | i | 92* | 94*
CSc1ccccc1NC(=O)C1=CC(c2cccs2)=NS(=O)(=O)N1C | i | i | i | i | i | · | ·
COc1cccc(-c2nc(C(=O)NCC3CCCO3)cc3c2[nH]c2ccccc23)c1 (configuration not stated) | -7.2* | i | i | i | i | · | ·
CC(C)(C)C(O)(CC#CCN1CCCC1)c1ccccc1 (configuration not stated) | -9.4* | i | i | i | i | 76* | 31*
SMILES | RGS4 act | MrgX1 antagonist | MrgX1 ag | RGS4 block | MrgX1 PAM | RGS4 act valid | M3R Ca counter
COc1ccc2c(c1)C=C(CN1CCC(CO)(CCc3ccccc3)CC1)CO2 | -8* | i | i | i | i | 80* | 84*
O=C(Cc1cccs1)Nc1ccc(S(=O)(=O)N2CCCCC2)cc1 | · | i | i | · | i | · | ·
COc1ccccc1NC(=O)c1cc(-c2ccc(C)o2)nc2ccccc12 | i | i | i | i | i | · | ·
COc1ccc(/C=N/NC(=O)CCc2c(C)n[nH]c2C)cc1O | i | i | i | i | i | · | ·
CN1CCN(Cc2cccc(Oc3ccc(Cl)cc3)c2)CC1 | -12* | i | i | i | i | 90* | 38*
O=C(Nc1ncc([N+](=O)[O-])s1)c1ccc2c(c1)OCO2 | i | i | i | i | i | · | ·
Cc1ccc(CNC(=O)C2CCCN2C(=O)Nc2ccccc2)cc1 (configuration not stated) | i | i | i | i | i | · | ·
O=C(COc1ccccc1Cl)NCCCNC(=O)c1cccnc1 | i | i | i | i | i | · | ·
Cc1noc(C)c1CSCC(=O)Nc1ccccc1N1CCCCC1 | i | i | i | i | i | · | ·
Cc1cc(NC(=O)c2ccc3c(c2)OCCO3)ccc1NC(=O)c1cc2ccccc2o1 | -8.7* | i | i | i | i | 78* | 0
CCCc1nc(SCC(=O)c2ccccc2)c2c(=O)n(C)c(=O)n(C)c2n1 | -7.8* | i | i | i | i | 94* | 91*
CCOC(=O)C1CCCN(C(=O)c2ccc3nc(-c4cccc(OC)c4)oc3c2)C1 (configuration not stated) | -8.7* | i | i | i | i | 54* | 84*
NC(=O)N=Nc1c2[nH]c3ccccc3nc-2c2ccccc12 | -8.6* | i | i | i | i | 56* | 0
Cc1[nH]c2ccccc2c1-c1nc(-c2ccc(Cl)cc2)nnc1-c1ccccc1 | i | i | i | i | i | · | ·
CCOC(=O)c1[nH]c(C=O)c(C(=O)OCC)c1C | i | i | i | i | i | · | ·
CN1C(=O)C2(OCCCO2)c2ccccc21 | i | i | i | i | i | · | ·
